Measured values published in ChEMBL document CHEMBL4052825, “Identification of Novel Coumestan Derivatives as Polyketide Synthase 13 Inhibitors against Mycobacterium tuberculosis” (J Med Chem, 2018).
In brackets after ≈: the same amount, converted by molar mass. Activity calls are given as the source filed them. The calls are words filed in the database; no cut-off is given here.

Columns and labels:
[1] = test system: Mycobacterium tuberculosis H37Rv; assay: Inhibition of PKS13 in Mycobacterium tuberculosis H37Rv assessed as reduction in bacterial growth after […] by MABA
Vero = assay: Cytotoxicity against African green monkey Vero cells after 72 hrs by MABA; format: cell-based; settings: Chlorocebus sabaeus
[2] = Selectivity index, ratio of IC50 for African green monkey Vero cells to MIC=<90 for Mycobacterium tuberculosis H37Rv; format: toxicity; settings: read-out: Selectivity Index
Method in brief: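 Vero (African green monkey kidney) cytotoxicity IC50 by MABA, divided by the MABA MIC against M. tuberculosis H37Rv to give SI = IC50/MIC.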

[3] = test system: Mycobacterium tuberculosis; assay: Antitubercular activity against Mycobacterium tuberculosis H37Rv infected in Balb/C mouse assessed as reduction in bacterial growth in mouse serum at 100 mg/kg, po administered via gavage after 30 to 120 mins by MABA; format: functional, organism-based
Method in brief: (§1)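 Oral serum inhibition titration. Six-week female BALB/c mice (20 g) gavaged with 100 mg/kg compound suspended in 0.5% carboxymethylcellulose. Isoniazid 10 mg/kg was the positive control and vehicle alone the negative control. Cardiac blood taken at 30, 60 and 120 min and serum separated. Serum two-fold serially diluted with 10^4 CFU M. tuberculosis H37Rv, incubated 7 days, read by MABA.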

[4] = test system: Mycobacterium tuberculosis; assay: Antitubercular activity against Mycobacterium tuberculosis by microdilution method; format: functional
Method in brief: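 Whole-cell MIC against M. tuberculosis strain H37Rv, measured by the microplate Alamar Blue assay (MABA) following a previously reported procedure; MIC values given in […].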

HFL1 = assay: Cytotoxicity against HFL1 cells after 48 hrs by CellTiter96 AQueous one solution assay; format: cell-based; settings: Homo sapiens, HFL1, 48 h
Method in brief: (§2)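 Human cell cytotoxicity. QSG-7701 and HEK293 grown in DMEM; MRC-5 and HFL-1 grown in DMEM/F12. Both media carried 10% FBS with penicillin/streptomycin, 37°C, 5% CO2. Cells seeded at 5,000/well, incubated overnight, then exposed to compound for 48 h. CellTiter 96 AQueous One added for 1 h, absorbance read at 490 nm. IC50 is the mean of three independent experiments.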

[5] = Selectivity index, ratio of IC50 for human MRC5 cells to MIC=<90 for Mycobacterium tuberculosis H37Rv; format: toxicity; settings: read-out: Selectivity Index
[6] = Selectivity index, ratio of IC50 for human HFL1 cells to MIC=<90 for Mycobacterium tuberculosis H37Rv; format: toxicity; settings: read-out: Selectivity Index
[7] = Cytotoxicity against human QSG7701 cells after 48 hrs by CellTiter96 AQueous one solution assay; format: cell-based; settings: QSG7701, 48 h; method in brief: as §2
[8] = Metabolic stability in human liver microsomes assessed as parent compound remaining at 10 uM after 60 mins in presence of NADPH; format: ADME, microsome; settings: read-out: Stability
[9] = Selectivity index, ratio of IC50 for human QSG7701 cells to MIC=<90 for Mycobacterium tuberculosis H37Rv; format: toxicity; settings: read-out: Selectivity Index
MRC5 = assay: Cytotoxicity against human MRC5 cells after 48 hrs by CellTiter96 AQueous one solution assay; format: cell-based; settings: MRC5, 48 h; method in brief: as §2
[10] = Selectivity index, ratio of IC50 for human HEK293 cells to MIC=<90 for Mycobacterium tuberculosis H37Rv; format: toxicity; settings: read-out: Selectivity Index
[11] = test system: Mycobacterium tuberculosis; assay: Antitubercular activity against Mycobacterium tuberculosis H37Rv infected in Balb/C mouse assessed as reduction in bacterial growth in mouse serum at 100 mg/kg, po administered via gavage after 30 mins dose by MABA; format: functional, organism-based; method in brief: as §1
HEK293 = assay: Cytotoxicity against human HEK293 cells after 48 hrs by CellTiter96 AQueous one solution assay; format: cell-based; settings: HEK293, 48 h; method in brief: as §2

Row | SMILES | MIC=<90 [1] | other results
1 | O=C(NC1CC1)c1c(-c2ccccc2)oc2ccc(O)c(CN3CCCCC3)c12 | 8 µg/mL | 
2 | O=c1oc2ccccc2c2oc3ccc4c(c3c12)CN(CC1CC1)CO4 | 2 µg/mL | 
3 | COc1ccc2oc(=O)c3c(oc4ccc5c(c43)CN(CC3CC3)CO5)c2c1 | 16 µg/mL | 
4 | O=c1oc2ccc(Cl)cc2c2oc3ccc4c(c3c12)CN(CC1CC1)CO4 | 16 µg/mL | 
5 | O=C(NC12CC3CC(CC(C3)C1)C2)c1c(-c2ccccc2)oc2ccc(O)c(CN3CCCCC3)c12 | > 64 µg/mL | 
6 | O=c1oc2ccc(Br)cc2c2oc3ccc4c(c3c12)CN(CC1CC1)CO4 | 8 µg/mL | 
7 | Cc1ccc2oc(=O)c3c(oc4ccc(O)c(CN5CCCCC5)c43)c2c1 | 0.5 µg/mL | IC50 (Vero): 8 µg/mL (≈ 22 µM); selectivity ratio [2]: 16
8 | COc1ccc2c(c1)oc(=O)c1c2oc2ccc3c(c21)CN(CC1CC1)CO3 | 2 µg/mL | 
9 | O=c1oc2cc(Br)ccc2c2oc3ccc(O)c(CN4CCCCC4)c3c12 | 1 µg/mL | IC50 (Vero): 8 µg/mL (≈ 18.7 µM); selectivity ratio [2]: 8
10 | CCOC(=O)c1c(-c2ccccc2)oc2ccc(O)c(CN3CCC(C)CC3)c12 | 2.5 µM | IC50 (Vero): 16 µg/mL (≈ 40.7 µM); selectivity ratio [2]: 16; Activity [3]: inactive
11 | CCOC(=O)c1c(-c2ccc(OC)cc2)oc2ccc3c(c12)CN(CC1CC1)CO3 | 2 µg/mL | 
12 | CCOC(=O)c1c(NC(=O)c2c(F)c(F)c(F)c(F)c2F)sc(C(N)=O)c1C |  | MIC [4]: 0.5 µM (≈ 0.211 µg/mL)
13 | CCOC(=O)c1c(-c2ccc(Br)cc2OC)oc2ccc(O)c(CN3CCCCC3)c12 | > 64 µg/mL | 
14 | CCOC(=O)c1c(-c2ccc(OC)cc2)oc2ccc(O)c(CN3CCCCC3)c12 | 16 µg/mL | 
15 | CCOC(=O)c1c(-c2ccccc2)oc2ccc(O)cc12 | > 64 µg/mL | 
16 | CCOC(=O)c1c(-c2cc(C)c(C)cc2OC)oc2ccc(O)c(CN3CCCCC3)c12 | 4 µg/mL | 
17 | CCOC(=O)c1c(-c2ccccc2)oc2ccc3c(c12)CN(CCC(C)C)CO3 | 4 µg/mL | 
18 | O=c1oc2cc(Cl)c(Cl)cc2c2oc3ccc4c(c3c12)CN(CC1CC1)CO4 | > 64 µg/mL | 
19 | CCOC(=O)c1c(-c2ccccc2)oc2ccc(O)c(CN3CCN(C)CC3)c12 | > 64 µg/mL | 
20 | CCOC(=O)c1c(-c2ccc(F)cc2OC)oc2ccc(O)c(CN3CCCCC3)c12 | 8 µg/mL | 
21 | CCOC(=O)c1c(-c2ccccc2)oc2ccc3c(c12)CN(CC1CC1)CO3 | 1 µg/mL | IC50 (Vero): 8 µg/mL (≈ 21.2 µM); selectivity ratio [2]: 8
22 | CCOC(=O)c1c(-c2ccccc2)oc2ccc(O)c(CN3CCC(CO)CC3)c12 | 16 µg/mL | 
23 | CCOC(=O)c1c(-c2ccc(F)cc2)oc2ccc(O)c(CN3CCCCC3)c12 | 0.5 µg/mL | IC50 (Vero): 16 µg/mL (≈ 40.3 µM); selectivity ratio [2]: 32; Activity [3]: inactive
24 | O=c1oc2ccccc2c2oc3ccc4c(c3c12)CN(C1CCCC1)CO4 | 0.5 µg/mL | IC50 (Vero): 0.5 µg/mL (≈ 1.38 µM); selectivity ratio [2]: 1
25 | CCOC(=O)c1c(-c2ccc(C(F)(F)F)cc2)oc2ccc(O)c(CN3CCCCC3)c12 | 8 µg/mL | 

Row | SMILES | MIC=<90 [1] | other results
26 | O=c1oc2cc(F)ccc2c2oc3ccc(O)c(CN4CCCCC4)c3c12 | 1 µg/mL | IC50 (Vero): 8 µg/mL (≈ 21.8 µM); selectivity ratio [2]: 8
27 | CCOC(=O)c1c(-c2ccccc2)oc2ccc(OC)c(CN3CCCCC3)c12 | 16 µg/mL | 
28 | CCOC(=O)c1c(-c2ccc(OC)cc2OC)oc2ccc(O)c(CN3CCCCC3)c12 | 16 µg/mL | 
29 | O=c1oc2ccccc2c2oc3ccc(O)c(CN4CCCCC4)c3c12 | 0.125 to 0.25 µg/mL | IC50 (HFL1): > 50 µg/mL; selectivity ratio [5]: > 100; selectivity ratio [6]: > 100; IC50 [7]: > 50 µg/mL; IC50 (Vero): 4 µg/mL (≈ 11.4 µM); remaining at 1 h, 10 µM [8]: 14.5%; selectivity ratio [9]: > 100; IC50 (MRC5): > 50 µg/mL; selectivity ratio [2]: 16 to 32; selectivity ratio [10]: > 100; Activity [11]: Active; IC50 (HEK293): > 50 µg/mL; Activity [3]: Active
30 | O=c1oc2ccc(F)cc2c2oc3ccc4c(c3c12)CN(CC1CC1)CO4 | 16 µg/mL | 
31 | CCOC(=O)c1c(-c2ccccc2)oc2ccc(O)c(CN3CCOCC3)c12 | > 64 µg/mL | 
32 | O=C(O)c1c(-c2ccccc2)oc2ccc(O)c(CN3CCCCC3)c12 | > 64 µg/mL | 
33 | O=c1oc2ccccc2c2oc3ccc(O)cc3c12 | > 64 µg/mL | 
34 | CCOC(=O)c1c(-c2ccccc2)oc2ccc(O)c(CN3CCCC3)c12 | 2 µg/mL | 
35 | Cc1ccc2oc(=O)c3c(oc4ccc5c(c43)CN(CC3CC3)CO5)c2c1 | 4 µg/mL | 
36 | COc1ccc2oc(=O)c3c(oc4ccc(O)c(CN5CCCCC5)c43)c2c1 | 4 µg/mL | 
37 | CCOC(=O)c1c(-c2cc(C)ccc2OC)oc2ccc3c(c12)CN(CC1CC1)CO3 | 8 µg/mL | 
38 | CCOC(=O)c1c(-c2ccccc2)oc2ccc3c(c12)CN(C1CCCC1)CO3 | 2 µg/mL | 
39 | CCCN(CCC)Cc1c(O)ccc2oc(-c3ccccc3)c(C(=O)OCC)c12 | 8 µg/mL | 
40 | COC(=O)c1c(NC(=O)c2c(F)c(F)c(F)c(F)c2F)sc2c1CCCCC2 |  | MIC [4]: 1 µM (≈ 0.419 µg/mL)
41 | Cc1cc2oc(=O)c3c(oc4ccc5c(c43)CN(CC3CC3)CO5)c2cc1C | 8 µg/mL | 
42 | O=C(NCc1ccccc1)c1c(-c2ccccc2)oc2ccc(O)c(CN3CCCCC3)c12 | 16 µg/mL | 
43 | O=c1oc2ccccc2c2oc3ccc4c(c3c12)CN(C1CCCCC1)CO4 | 16 µg/mL | 
44 | O=C(Nc1ccccc1)c1c(-c2ccccc2)oc2ccc(O)c(CN3CCCCC3)c12 | 8 µg/mL | 
45 | CCNC(=O)c1c(-c2ccccc2)oc2ccc(O)c(CN3CCCCC3)c12 | 4 µg/mL | 
46 | CCOC(=O)c1c(-c2ccccc2)oc2ccc3c(c12)CN(C1CC1)CO3 | 16 µg/mL | 
47 | COc1ccc2c(c1)oc(=O)c1c2oc2ccc(O)c(CN3CCCCC3)c21 | 0.25 µg/mL | IC50 (HFL1): 50.2 µg/mL (≈ 132 µM); selectivity ratio [5]: > 100; selectivity ratio [6]: > 100; IC50 [7]: 38.8 µg/mL (≈ 102 µM); IC50 (Vero): 4 µg/mL (≈ 10.5 µM); remaining at 1 h, 10 µM [8]: 45.5%; selectivity ratio [9]: > 100; IC50 (MRC5): > 50 µg/mL; selectivity ratio [2]: 16; selectivity ratio [10]: > 100; IC50 (HEK293): > 50 µg/mL; Activity [3]: Active
48 | CCOC(=O)c1c(-c2ccccc2)oc2ccc(O)c(CN3CCCCC3)c12 | 2 µg/mL | 
49 | CCOC(=O)c1c(-c2ccc(C)cc2)oc2ccc3c(c12)CN(CC1CC1)CO3 | 4 µg/mL | 
